Here are results for nine molecules from ChEMBL document CHEMBL4428088, “Synthesis and evaluation of 6-pyrazoylamido-3N-substituted azabicyclo[3,1,0]hexane derivatives as T-type calcium channel inhibitors for treatment of neuropathic pain” (Bioorg Med Chem, 2016).

Activity calls are given as the source filed them. The calls are words filed in the database; no cut-off is given here.

The term IC50 denotes the concentration at which inhibition is half-maximal. Broadly, the inhibition is the change of the read-out against control, counted positive when it falls. By Cmax is commonly meant the maximum level reached in the sampled fluid or tissue. Broadly, the clearance is the rate of elimination divided by the concentration. One may read the bioavailability as the share of a dose that reaches the circulation, judged against a reference dose that is usually intravenous. One may read the AUC(0-t) as exposure summed from dosing to a finite time, without extrapolation to infinity. By MRT is commonly meant the average time that molecules of a dose stay in the body. A word on the AUC(0-inf): it is the area under the concentration-time curve extrapolated to infinity. Broadly, the Tmax is the time at which the peak concentration occurs.

The target of one series is CYP2D6 (Homo sapiens, UniProt P10635). Description: Inhibition of human CYP2D6 expressed in baculosomes assessed as remaining activity using fluorogenic substrate after 15 mins in presence of NADPH by fluorescence assay. Type of series: ADME. The arrangement: concentration or dose not given beside the values. The following applies: recombinant human CYP2D6 in baculosomes, probe fluorogenic substrate, read-out: Activity. The method, boiled down:
(§1)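 Vivid CYP450 fluorescence assay for CYP2D6, 2C9, 2C19 and 3A4. Compound was preincubated with baculosome Master Pre-Mix and regeneration system for 15 min at 37 °C. The reaction was started with Vivid substrate plus NADPH and read on a fluorescence plate reader. Values are % remaining activity, in triplicate.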

A further series has as its target CYP2C19 (Homo sapiens, UniProt P33261). Description: Inhibition of human CYP2C19 expressed in baculosomes assessed as remaining activity using fluorogenic substrate after 15 mins in presence of NADPH by fluorescence assay. Format: ADME. On the set-up: concentration or dose not given beside the values. The following applies: recombinant human CYP2C19 in baculosomes, probe fluorogenic substrate, read-out: Activity. The method, boiled down: as §1

For series [1], the target named is Voltage-gated inwardly rectifying potassium channel KCNH2 (Homo sapiens, UniProt Q12809). Put plainly: Inhibition of human ERG expressed in CHO-K1 cells by whole cell patch clamp method. Type of series: cell-based.
Voltage-gated inwardly rectifying potassium channel KCNH2, sequence (Q12809 whole entry): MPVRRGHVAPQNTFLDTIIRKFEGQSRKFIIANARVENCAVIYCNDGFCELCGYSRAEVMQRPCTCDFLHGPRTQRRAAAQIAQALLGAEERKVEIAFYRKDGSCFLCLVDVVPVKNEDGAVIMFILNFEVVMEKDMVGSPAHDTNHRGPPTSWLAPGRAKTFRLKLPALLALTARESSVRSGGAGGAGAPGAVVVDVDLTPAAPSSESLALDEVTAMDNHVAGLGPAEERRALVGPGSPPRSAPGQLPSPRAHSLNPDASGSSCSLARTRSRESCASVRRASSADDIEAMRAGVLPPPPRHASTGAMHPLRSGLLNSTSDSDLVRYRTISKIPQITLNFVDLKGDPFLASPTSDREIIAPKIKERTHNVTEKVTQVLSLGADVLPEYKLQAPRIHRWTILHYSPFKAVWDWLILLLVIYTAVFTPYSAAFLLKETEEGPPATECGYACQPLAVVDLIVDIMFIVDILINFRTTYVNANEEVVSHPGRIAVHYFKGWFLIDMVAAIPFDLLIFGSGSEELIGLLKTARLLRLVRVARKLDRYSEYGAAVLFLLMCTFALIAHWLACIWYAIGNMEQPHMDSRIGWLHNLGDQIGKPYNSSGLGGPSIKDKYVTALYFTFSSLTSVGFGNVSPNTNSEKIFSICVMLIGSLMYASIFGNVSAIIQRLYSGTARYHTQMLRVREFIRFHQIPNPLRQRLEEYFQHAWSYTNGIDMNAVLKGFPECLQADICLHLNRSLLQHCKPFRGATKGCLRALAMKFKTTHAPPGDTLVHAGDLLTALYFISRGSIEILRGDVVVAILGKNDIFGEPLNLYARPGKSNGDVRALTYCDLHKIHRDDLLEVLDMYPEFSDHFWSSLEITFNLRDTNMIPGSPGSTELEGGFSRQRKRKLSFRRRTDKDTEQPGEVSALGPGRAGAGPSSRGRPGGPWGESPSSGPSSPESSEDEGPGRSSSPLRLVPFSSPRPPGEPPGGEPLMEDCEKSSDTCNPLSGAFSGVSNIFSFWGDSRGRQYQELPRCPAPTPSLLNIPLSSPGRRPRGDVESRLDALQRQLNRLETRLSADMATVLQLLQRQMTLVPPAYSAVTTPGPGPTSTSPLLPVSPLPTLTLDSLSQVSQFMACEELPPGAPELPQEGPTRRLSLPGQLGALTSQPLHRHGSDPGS
The next series addresses CYP2C9 (Homo sapiens, UniProt P11712). Put plainly: Inhibition of human CYP2C9 expressed in baculosomes assessed as remaining activity using fluorogenic substrate after 15 mins in presence of NADPH by fluorescence assay. On the set-up: concentration or dose not given beside the values. Format: ADME. Particulars: recombinant human CYP2C9 in baculosomes, probe fluorogenic substrate, read-out: Activity. The method, boiled down:
as §1

A further series addresses CYP3A4 (Homo sapiens, UniProt P08684). Put plainly: Inhibition of human CYP3A4 expressed in baculosomes assessed as remaining activity using fluorogenic substrate after 15 mins in presence of NADPH by fluorescence assay. Format: ADME. The arrangement: concentration or dose not given beside the values. Particulars: recombinant human CYP3A4 in baculosomes, probe fluorogenic substrate, read-out: Activity. Put shortly:
as §1

The target of series [2] is T1, Voltage-dependent T-type calcium channel subunit alpha-1G (Homo sapiens, UniProt O43497). Put plainly: Inhibition of T-type alpha1G channel (unknown origin) expressed in HEK293 cells at 10 uM by fluorescence-based HTS assay. Type of series: cell-based. Put shortly:
(§2)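 FDSS6000 fluorescence-based HTS assay in HEK293 cells expressing Cav3.1 (α1G) or Cav3.2 (α1H), read as % inhibition.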

Series [3] deals with T2, Voltage-dependent T-type calcium channel subunit alpha-1H (Homo sapiens, UniProt O95180). Put plainly: Inhibition of T-type alpha1H channel (unknown origin) expressed in HEK293 cells at 10 uM by fluorescence-based HTS assay. Format: cell-based. The method, boiled down:
as §2

Series [4] is described as follows: Metabolic stability in human liver microsomes assessed as parent compound remaining after 30 mins in presence of NADPH by LC-MS/MS analysis. Type of series: ADME, Microsome. Particulars: read-out: Stability. The method, boiled down: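 Pooled human liver microsomes were incubated at 37 °C with compound in potassium phosphate buffer and 1.2 mM NADPH for 30 min. The reaction was stopped with cold acetonitrile containing internal standard, centrifuged, and the supernatant analysed by LC-MS/MS.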
For orientation: Liver microsomes are a subcellular fraction often used to study metabolism.

Series [5] has as its target T2, Voltage-dependent T-type calcium channel subunit alpha-1H. Put plainly: Inhibition of T-type alpha1H channel (unknown origin) by whole cell patch clamp method. The method, boiled down: (§3)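 Whole-cell patch clamp recording. T-type α1G and α1H IC50 values (±SD) were taken from dose-response curves.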
A general note: Patch clamp records ionic current or voltage across a cell membrane.

Series [6] addresses Voltage-dependent N-type calcium channel subunit alpha-1B (Homo sapiens) (UniProt Q00975). Put plainly: Inhibition of N-type calcium channel (unknown origin) at 10 uM by whole cell patch clamp method.
The target in series [7] is T1, Voltage-dependent T-type calcium channel subunit alpha-1G. Put plainly: Inhibition of T-type alpha1G channel (unknown origin) by whole cell patch clamp method. The method, boiled down: as §3
Series [8] concerns Rattus norvegicus. Put plainly: Antiallodynic activity in rat model of spinal nerve ligation-induced neuropathic pain assessed as reduction in cold allodynia by measuring paw withdrawal in response to acetone application at 100 mg/kg, po administered on day 14 after ligation surgery measured 1 to 5 hrs post dose relative to gabapentin. Type of series: functional. The method, boiled down: (§4)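 Spinal nerve ligation rats were dosed orally at 100 mg/kg 14 days after surgery, with gabapentin 100 mg/kg as reference (n = 5 test, n = 4 gabapentin). Mechanical and cold allodynia were tested 1, 3 and 5 h post dose. Significance versus pre-dose value by paired t-test.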

In series [9] the test system is Rattus norvegicus. Description: Antiallodynic activity in rat model of spinal nerve ligation-induced neuropathic pain assessed as […] for paw withdrawal at 100 mg/kg, po administered on day 14 after ligation surgery and measured 3 to 5 hrs post dose by Von Frey filaments based method. Type of series: functional, organism-based. Put shortly:
as §4

The target in series [10] is T2, Voltage-dependent T-type calcium channel subunit alpha-1H. Put plainly: Inhibition of T-type alpha1H channel (unknown origin) expressed in HEK293 cells after 3 mins by patch clamp assay. Format: cell-based.
The nature of series [11]: Cmax in rat at 10 mg/kg, po. The arrangement: dose 10 mg/kg, route oral. The following applies: in vivo. Format: ADME, organism-based.
Series [12] in a line: Ratio of drug level in rat brain to plasma at 10 mg/kg, po at 2 hrs. Format: ADME, organism-based. Particulars: brain and plasma, read-out: BPR.
The nature of series [13]: Clearance in rat at 10 mg/kg, iv. Type of series: ADME, organism-based. The following applies: in vivo.
Series [14] in a line: Oral bioavailability in rat at 10 mg/kg. Type of series: ADME, organism-based. The following applies: in vivo.
Series [15] in a line: AUClast in rat at 10 mg/kg, po. Particulars: in vivo. The arrangement: dose 10 mg/kg, route oral, time 0 - last. Type of series: ADME, organism-based.
A short description of series [16]: AUClast in rat at 10 mg/kg, iv. Type of series: ADME, organism-based. On the set-up: dose 10 mg/kg, time 0 - last, route intravenous. The following applies: in vivo.
The nature of series [17]: Mean residence time in rat at 10 mg/kg, iv. Format: ADME, organism-based. Particulars: in vivo.
Series [18] is described as follows: AUC (0 to infinity) in rat at 10 mg/kg, po. On the set-up: dose 10 mg/kg, route oral, time infinity. Particulars: in vivo. Type of series: ADME, organism-based.
A short description of series [19]: AUC (0 to infinity) in rat at 10 mg/kg, iv. On the set-up: dose 10 mg/kg, time infinity, route intravenous. Type of series: ADME, organism-based. Particulars: in vivo.
The nature of series [20]: Ratio of drug level in rat brain to plasma at 10 mg/kg, iv at 2 hrs. Type of series: ADME, organism-based. The following applies: brain and plasma, read-out: BPR.
A short description of series [21]: Tmax in rat at 10 mg/kg, po. Format: ADME, organism-based. Particulars: in vivo.

CYP3A4, sequence (P08684 whole entry): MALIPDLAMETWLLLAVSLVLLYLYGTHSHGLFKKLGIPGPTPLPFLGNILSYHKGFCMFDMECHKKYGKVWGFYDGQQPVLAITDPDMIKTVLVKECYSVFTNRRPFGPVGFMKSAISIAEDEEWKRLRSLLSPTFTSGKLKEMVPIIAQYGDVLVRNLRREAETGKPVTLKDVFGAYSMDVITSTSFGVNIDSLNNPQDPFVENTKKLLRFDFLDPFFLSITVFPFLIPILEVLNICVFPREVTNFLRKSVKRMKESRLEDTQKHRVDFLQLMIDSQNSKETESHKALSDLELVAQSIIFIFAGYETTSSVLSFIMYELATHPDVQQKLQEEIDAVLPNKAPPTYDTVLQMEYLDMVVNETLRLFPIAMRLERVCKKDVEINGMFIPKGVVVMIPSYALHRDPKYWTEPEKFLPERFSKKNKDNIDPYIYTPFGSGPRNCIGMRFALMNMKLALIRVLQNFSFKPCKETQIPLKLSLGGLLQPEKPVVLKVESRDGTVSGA
CYP2C19, sequence (P33261 whole entry): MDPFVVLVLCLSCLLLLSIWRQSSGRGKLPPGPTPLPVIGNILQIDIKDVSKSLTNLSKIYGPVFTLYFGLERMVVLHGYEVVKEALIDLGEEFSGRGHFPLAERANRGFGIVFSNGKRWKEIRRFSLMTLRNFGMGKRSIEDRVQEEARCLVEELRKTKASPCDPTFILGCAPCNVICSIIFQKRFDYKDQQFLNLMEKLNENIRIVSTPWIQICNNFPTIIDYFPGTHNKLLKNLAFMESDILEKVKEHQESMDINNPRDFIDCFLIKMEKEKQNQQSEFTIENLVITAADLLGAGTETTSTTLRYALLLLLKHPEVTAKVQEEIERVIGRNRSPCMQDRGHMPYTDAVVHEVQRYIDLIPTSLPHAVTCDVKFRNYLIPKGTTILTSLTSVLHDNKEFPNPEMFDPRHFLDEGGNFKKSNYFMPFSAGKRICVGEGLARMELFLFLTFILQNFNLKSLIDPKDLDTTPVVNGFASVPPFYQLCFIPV
T2 sequence (O95180 whole entry): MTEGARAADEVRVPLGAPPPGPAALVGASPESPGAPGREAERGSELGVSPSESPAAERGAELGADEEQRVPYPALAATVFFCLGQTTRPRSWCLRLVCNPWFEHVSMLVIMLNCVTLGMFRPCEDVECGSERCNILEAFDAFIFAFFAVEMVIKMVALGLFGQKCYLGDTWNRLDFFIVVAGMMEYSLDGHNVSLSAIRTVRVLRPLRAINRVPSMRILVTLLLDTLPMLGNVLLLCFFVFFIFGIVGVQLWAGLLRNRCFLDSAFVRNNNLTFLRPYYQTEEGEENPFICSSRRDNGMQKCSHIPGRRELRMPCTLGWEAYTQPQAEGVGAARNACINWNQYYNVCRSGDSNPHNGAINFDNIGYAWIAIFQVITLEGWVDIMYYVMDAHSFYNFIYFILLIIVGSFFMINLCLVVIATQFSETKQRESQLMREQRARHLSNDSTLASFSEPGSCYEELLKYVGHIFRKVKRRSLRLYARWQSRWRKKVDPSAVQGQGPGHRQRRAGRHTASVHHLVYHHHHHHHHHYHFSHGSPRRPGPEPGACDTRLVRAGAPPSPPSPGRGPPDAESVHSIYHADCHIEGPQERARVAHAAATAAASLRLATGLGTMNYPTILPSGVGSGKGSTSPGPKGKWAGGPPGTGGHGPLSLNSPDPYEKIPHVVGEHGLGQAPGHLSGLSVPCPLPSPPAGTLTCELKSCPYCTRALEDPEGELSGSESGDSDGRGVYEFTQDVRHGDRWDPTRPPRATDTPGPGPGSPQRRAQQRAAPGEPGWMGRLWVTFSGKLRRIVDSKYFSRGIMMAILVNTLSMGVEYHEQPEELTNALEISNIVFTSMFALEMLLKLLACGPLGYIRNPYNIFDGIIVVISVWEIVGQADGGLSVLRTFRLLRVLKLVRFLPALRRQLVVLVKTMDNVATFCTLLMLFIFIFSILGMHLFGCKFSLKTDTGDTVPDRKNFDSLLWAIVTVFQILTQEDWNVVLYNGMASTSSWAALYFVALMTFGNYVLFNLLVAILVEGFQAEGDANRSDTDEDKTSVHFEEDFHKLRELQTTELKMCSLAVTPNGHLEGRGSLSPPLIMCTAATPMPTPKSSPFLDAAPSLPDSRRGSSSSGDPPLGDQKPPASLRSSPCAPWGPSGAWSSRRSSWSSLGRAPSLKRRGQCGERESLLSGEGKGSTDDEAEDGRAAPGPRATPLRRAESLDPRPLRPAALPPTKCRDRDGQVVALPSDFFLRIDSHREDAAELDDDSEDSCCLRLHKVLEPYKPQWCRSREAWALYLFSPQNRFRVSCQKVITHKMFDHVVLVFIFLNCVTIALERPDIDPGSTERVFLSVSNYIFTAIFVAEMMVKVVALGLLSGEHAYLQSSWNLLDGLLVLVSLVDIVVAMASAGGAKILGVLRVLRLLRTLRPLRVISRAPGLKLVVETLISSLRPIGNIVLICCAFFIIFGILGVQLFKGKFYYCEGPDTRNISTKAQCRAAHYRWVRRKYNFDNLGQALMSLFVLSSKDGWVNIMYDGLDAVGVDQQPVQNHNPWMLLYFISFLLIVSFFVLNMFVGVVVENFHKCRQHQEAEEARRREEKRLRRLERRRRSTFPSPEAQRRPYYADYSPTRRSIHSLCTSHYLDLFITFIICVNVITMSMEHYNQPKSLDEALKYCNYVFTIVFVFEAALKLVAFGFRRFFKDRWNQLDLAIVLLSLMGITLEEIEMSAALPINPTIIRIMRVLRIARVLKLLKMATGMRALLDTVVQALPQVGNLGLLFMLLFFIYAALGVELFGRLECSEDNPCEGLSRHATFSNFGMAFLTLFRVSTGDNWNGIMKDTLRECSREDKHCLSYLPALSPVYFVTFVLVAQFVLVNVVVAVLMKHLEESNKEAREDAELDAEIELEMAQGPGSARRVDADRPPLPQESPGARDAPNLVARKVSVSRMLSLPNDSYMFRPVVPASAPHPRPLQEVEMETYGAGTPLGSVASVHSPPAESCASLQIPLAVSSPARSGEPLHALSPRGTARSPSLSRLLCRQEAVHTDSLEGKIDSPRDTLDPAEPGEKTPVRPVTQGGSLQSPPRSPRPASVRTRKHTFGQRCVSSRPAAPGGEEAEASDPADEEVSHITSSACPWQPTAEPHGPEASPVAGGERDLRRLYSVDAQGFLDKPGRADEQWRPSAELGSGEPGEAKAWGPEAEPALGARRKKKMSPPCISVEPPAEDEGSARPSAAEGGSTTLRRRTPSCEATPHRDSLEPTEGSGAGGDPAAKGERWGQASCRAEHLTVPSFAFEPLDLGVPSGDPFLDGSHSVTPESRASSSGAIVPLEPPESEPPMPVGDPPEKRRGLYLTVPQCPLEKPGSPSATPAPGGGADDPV
CYP2D6, sequence (P10635 whole entry): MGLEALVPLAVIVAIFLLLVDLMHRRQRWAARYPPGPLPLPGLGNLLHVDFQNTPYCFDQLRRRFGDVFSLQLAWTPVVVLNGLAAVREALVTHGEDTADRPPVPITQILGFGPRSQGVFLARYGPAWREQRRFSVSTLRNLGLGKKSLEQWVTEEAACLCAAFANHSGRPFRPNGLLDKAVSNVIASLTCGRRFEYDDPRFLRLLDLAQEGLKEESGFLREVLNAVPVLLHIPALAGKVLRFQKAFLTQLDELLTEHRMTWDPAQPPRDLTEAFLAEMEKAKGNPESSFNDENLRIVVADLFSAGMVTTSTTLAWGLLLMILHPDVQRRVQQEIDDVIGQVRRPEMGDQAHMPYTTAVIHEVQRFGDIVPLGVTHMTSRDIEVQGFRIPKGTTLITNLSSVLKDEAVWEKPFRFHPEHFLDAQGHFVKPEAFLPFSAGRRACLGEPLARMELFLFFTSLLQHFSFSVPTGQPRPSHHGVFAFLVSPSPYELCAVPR

Regarding `CC(C)Cc1cc(CNC(=O)C2C3CN(Cc4ccccc4)CC32)nn1-c1ccccc1` (stereo not given), the activity at 0.25 h at CYP2D6 amounted to 56.2%; at CYP2C19, 30.3%; on CYP2C9 it was 118%; at CYP3A4, 102%. The same molecule displayed an IC50 in [1] of 1430 nM.

In the case of `CC(C)Cc1cc(CNC(=O)C2C3CN(C(=O)Cc4ccccc4)CC32)nn1-c1ccccc1` (stereo not given), the inhibition was found to be 81% in series [2], 89.9% in [3] and 60.6% in series [6]. Further, in [4], the remaining at 0.5 h was 57.8%. In addition, the activity at 0.25 h on CYP2D6 is 83%; at CYP2C19 it was 65.5%; on CYP2C9, 24.8%; on CYP3A4, 80.4%. The IC50 in series [5] is 2500 nM; in series [1], 20800 nM; in [7] it was 2730 nM.

For `CC(C)Cc1cc(CNC(=O)C2C3CN(CCC(C)(C)C)CC32)nn1-c1ccccc1` (stereo not given), the “fold change (FC)” value with Rattus norvegicus [8] is reported as 3. Further, the Activity result in the series on Rattus norvegicus [9] is “Active”. The activity at 0.25 h at CYP2D6 stood at 126%; on CYP2C19 it was 101%; on CYP2C9, 72.8%; at CYP3A4, 82.3%. Moreover, in series [1], the IC50 was determined as 2600 nM.

Turning to `CC(C)Cc1cc(C(=O)NCC2C3CN(CCC(C)(C)C)CC23)nn1-c1ccccc1` (stereo not given), the activity at 0.25 h on CYP2D6 was found to be 55.9%; on CYP2C19 it was 84.2%; on CYP2C9, 87.1%; on CYP3A4, 130%.

Take `CC(C)(C)CCN1CC2C(CNC(=O)c3cc(Cl)cc(Cl)c3)C2C1` (stereo not given): in series [10], the IC50 was 310 nM.

In the case of `CC(C)Cc1cc(CNC(=O)C2C3CN(C(=O)c4ccccc4)CC32)nn1-c1ccccc1` (stereo not given), the “fold change (FC)” value in the series with Rattus norvegicus [8] is on record as 2. The Activity result in the series with Rattus norvegicus [9] was “inactive”. For the same molecule, the activity at 0.25 h was found to be 94% on CYP2D6, 60.8% at CYP2C19, 64.6% at CYP2C9 and 74.6% on CYP3A4. In [11], this molecule returned a Cmax of 280 ng/mL. Also, the Kp at 2 h in series [12] stood at 0.12; in series [20], 0.29. Further, the clearance in series [13] was 43.8 mL/min/kg. The bioavailability in series [14] turned out to be 7.6%. Besides, the AUC(0-t) in series [15] was 273 ng·h/mL; in [16], 3850 ng·h/mL. In series [17], this molecule showed a mean residence time MRT of 18.2 min. Moreover, the values for the AUC(0-inf) in series [18] and in series [19] were 294 ng·h/mL and 3860 ng·h/mL, respectively. The Tmax in [21] was 26 min.

On to `CN(CCCc1nc2ccccc2[nH]1)C(=O)C1C2CN(CCc3ccc(C(F)(F)F)cc3)CC21` (stereo not given), for which the figures for the inhibition in series [2] and in [3] were 49.2% and 58.7%, respectively. Moreover, the remaining at 0.5 h in series [4] amounted to 76.9%. Also, the activity at 0.25 h on CYP2D6 was 27.7%; on CYP2C19, 42.3%; on CYP2C9, 51.4%; on CYP3A4 it was 61.4%.

On to `CC(C)Cc1cc(CNC(=O)C2C3CN(CCc4ccc(C(F)(F)F)cc4)CC32)nn1-c1ccccc1` (stereo not given), for which the inhibition in [2] was 60.5%; in series [3], 64.6%.

Turning to `NCC1(CC(=O)O)CCCCC1`, in the series with Rattus norvegicus [9], the Activity entry was “inactive”.
